Compounds with a hit are over-represented: about 2.6% of the library has one in this group of screens.
ASAP1 GAP inh: blocks human ASAP1-stimulated Arf1 GTP hydrolysis; Q9ULH1; GDP FP detection; inhibition, % at 16.5 µM; hit rate 0.19% among 360,000; in the data active = inhibition above about 25%;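 note: 0% = vehicle with enzyme and substrate and 100% = no enzyme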
Target sequence (Q9ULH1 325-724 limits assumed): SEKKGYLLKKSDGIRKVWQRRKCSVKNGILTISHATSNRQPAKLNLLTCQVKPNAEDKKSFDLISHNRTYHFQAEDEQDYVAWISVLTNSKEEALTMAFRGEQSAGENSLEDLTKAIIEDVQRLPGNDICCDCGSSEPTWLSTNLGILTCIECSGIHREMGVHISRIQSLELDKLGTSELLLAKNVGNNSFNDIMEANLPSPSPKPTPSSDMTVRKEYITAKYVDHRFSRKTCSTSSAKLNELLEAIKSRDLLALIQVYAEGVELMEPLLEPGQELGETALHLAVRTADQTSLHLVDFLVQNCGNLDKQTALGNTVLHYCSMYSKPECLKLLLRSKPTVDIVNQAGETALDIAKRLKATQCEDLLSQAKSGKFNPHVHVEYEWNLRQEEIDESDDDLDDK
PHOSPHO1 inh: blocks human PHOSPHO1 phosphatase activity; Q8TCT1; recombinant PHOSPHO1, absorbance phosphatase assay; inhibition, % at 13.3 µM; hit rate 1.1% among 290,000; in the data active = inhibition above about 60%
Target sequence (Q8TCT1 whole entry, looked up): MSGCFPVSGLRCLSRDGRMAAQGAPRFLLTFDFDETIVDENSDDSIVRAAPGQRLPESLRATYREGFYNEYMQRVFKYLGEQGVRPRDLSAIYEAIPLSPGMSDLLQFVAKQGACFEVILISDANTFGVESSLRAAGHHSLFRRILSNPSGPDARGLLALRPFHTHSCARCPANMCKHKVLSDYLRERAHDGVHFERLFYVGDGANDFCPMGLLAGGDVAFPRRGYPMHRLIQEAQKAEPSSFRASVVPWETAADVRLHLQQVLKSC
Calb FLC: affects C. albicans growth with fluconazole | C. albicans CaCi-2 + fluconazole, Alamar Blue growth, 48 h | hit rate 0.57% among 300,000 | AID 1979 | growth inhibition, % (concentration not given with the values);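 active = growth inhibition above about 58% in most replicates, limit read from the data, passing the limit was not always enough; inconclusive = exactly half the replicates above a set limit; inactive = most replicates below a set limit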;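 note: all wells also contain fluconazole at 8 µg/ml as a sub-toxic cotreatment; 0% = median of DMSO wells and 100% = median of geldanamycin control wells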
IMP-1 inhibitor: blocks Pseudomonas aeruginosa IMP-1 metallo-beta-lactamase. hit rate 0.45% among 290,000. inhibition, % at 5.6 µM. AID 1556. purified IMP-1, nitrocefin hydrolysis, epi-absorbance fluorescence;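 active = inhibition above the mean plus 3 SD of all compounds in the same screening run, cut at about 4.5% in these data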;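 note: 0% = IMP-1 with DMSO and 100% = DMSO wells lacking enzyme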
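Assay system: purified recombinant IMP-1 beta-lactamase. Input: IMP-1 0.2 nM before substrate addition. Buffer or medium: Zinc- and detergent-supplemented HEPES buffer, pH 7.1. Schedule: 25 °C, 15 min preincubation, 25 min reaction. Signal: Epi-absorbance fluorescence, 480 nm excitation, 530 nm emission. Evaluation: percent inhibition from optical density relative to buffer-blank wells.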
VIM-2 inhibitor: inhibitors of Pseudomonas aeruginosa VIM-2 metallo-beta-lactamase. purified VIM-2, nitrocefin hydrolysis, epi-absorbance fluorescence. inhibition, % at 5.6 µM. hit rate 0.89% among 290,000;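 active = inhibition above the mean of all tested compounds plus 3 SD, cutoff set per screening run, cut at about 7.5% in these data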;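 note: red hydrolysis product quenches plate fluorescence so inhibitors raise well fluorescence; 0% = enzyme with DMSO and 100% = DMSO without enzyme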
ARFGAP1 inhibitor: inhibitors of rat ARFGAP1; Arfgap1-stimulated ARF1 GTP hydrolysis, GDP FP detection; hit rate 0.26% among 360,000; Q62848; inhibition, % at 16.5 µM;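 active = inhibition above a per-plate limit, mean inhibition of low control wells plus 3 SD, cut at about 25% in these data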;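 note: 0% = DMSO wells with enzyme and 100% = wells lacking Arfgap1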
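System: truncated rat Arfgap1 GAP domain / Medium: HEPES-based buffer, pH 7.5 / Also added: N-terminally truncated human ARF1-GTP substrate / Incubation: enzyme reaction 120 min at 25 °C after 20 min preincubation / Measured by: FP of antibody-bound GDP Alexa 633 tracer, ex 620/em 688 nm / Replicates: singlicate, each compound tested once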
Numbers without * were called inactive; ? = inconclusive; / = no result given.

SMILES | ASAP1 GAP inh | PHOSPHO1 inh | Calb FLC | IMP-1 inhibitor | VIM-2 inhibitor | ARFGAP1 inhibitor
Cn1c(SCc2cc(=O)n3cc(Br)ccc3n2)nnc1C1COc2ccccc2O1 (stereo unspecified) | -2 | 73* | 0 | -6 | 0 | -5
COC(=O)[C@]12C[C@H](CC(=O)N3CCC(c4ccccc4)CC3)C(=O)N(Cc3ccccc3)C1=C[C@H](C(C)C)O[C@@H]2C1CC1 | 5 | / | / | / | / | -1
Cc1ccc(C)c(SCC(=O)Nc2nnc(-c3ccccc3)o2)c1 | 0 | 31 | 81* | -6 | -7 | 9
Nn1c(-c2ccco2)n[nH]c1=S | -1 | 86* | -1 | -5 | 0 | 8
N#C/C(=C\c1ccc(N2CCOCC2)cc1)c1ccccc1 | 7 | -2 | 87* | -3 | 1 | 4
O=C(Nc1ccc(Cl)cc1)Nc1nnc(SCc2ccc(Cl)cc2)s1 | -17 | 4 | -10 | -2 | 0 | -8
O=C(CN1CCN(S(=O)(=O)c2ccc(Cl)cc2)CC1)NC1CCCC1 | 4 | 35 | -17 | -1 | -3 | -8
CCC(C)(O)c1cnc(CC(C)C)c(=O)n1O (stereo unspecified) | 0 | / | / | / | / | -4
CC1(C)CC(=O)C=C(c2ccccc2-c2cccc(C(N)=O)c2)C1=O | 1 | / | / | / | / | 2
COC(=O)c1cc2occc2n1Cc1c(F)cccc1Cl | / | 38 | / | 1 | 0 | /
Cc1cccc(-n2nnc(C(=O)NCc3ccc4c(c3)OCO4)c2N)c1 | -1 | 60* | -16 | -3 | -4 | 8
Nc1[nH]c(C(=O)c2ccccc2)c(-c2ccccn2)c1C(=O)c1c[nH]c2ccc(F)cc12 | 14 | / | / | / | / | -1
COCC(C)n1c(SCC(=O)NC(=O)Nc2ccc3c(c2)OCCO3)nc2ccccc2c1=O (stereo unspecified) | -19 | -4 | -9 | 5.5* | -1 | 6
C(=N\n1cnnc1)/c1cn(Cc2ccccc2)c2ccccc12 | -5 | 17 | -22 | -2 | -2 | -2
Cn1c(Cc2ccccc2)nc(=O)c2ccccc21 | 1 | / | / | / | / | 7
COc1cccc(S(=O)(=O)N(C)C[C@@H]2Oc3ncc(Br)cc3C(=O)N([C@H](C)CO)C[C@@H]2C)c1 | 5 | / | / | / | / | -10
COc1ccc(-c2nnc(SCC(=O)Nc3cc(C)on3)n2N)cc1OC | -6 | 75* | -10 | 1 | -1 | 7
O=C(c1n[nH]c(=O)c2ccccc12)N1CCN(c2ccccc2Cl)CC1 | -14 | 25 | ? | -1 | -2 | -10
CCc1nc2ccc(C(=O)NCCc3ccc(OC)c(OC)c3)cc2nc1CC | -1 | 10 | 2 | -2 | -1 | 8
COc1ccc2nc(N3C(=O)CC(C(C)c4ccccc4)C3=O)sc2c1 (stereo unspecified) | -11 | 3 | 8 | 7.9* | 4 | 1
COc1ccc(-c2cc(-c3ccccc3)nc(N3CCCC3)n2)cc1OC | 4 | 1 | -2 | 4.8* | -2 | 5
Cc1nc2sc3c(c2c(=O)[nH]1)CCC3 | -7 | 20 | 4 | -2 | -3 | 0
CCOC(=O)COc1ccc2c3c(c(=O)oc2c1C)CCC3 | -9 | -28 | -10 | -1 | 8.1* | 8
CC(C)c1ccc(C(=O)CSc2ncn[nH]2)cc1 | -10 | 100* | 6 | -3 | -2 | -8
Cc1cc(C(=O)Nc2nc(-c3ccccn3)cs2)ccc1[N+](=O)[O-] | 22 | -98 | 110* | -1 | 0 | 6
SMILES | ASAP1 GAP inh | PHOSPHO1 inh | Calb FLC | IMP-1 inhibitor | VIM-2 inhibitor | ARFGAP1 inhibitor
O=C(N[C@H](C(=O)N1CCC[C@H]1C(=O)NCc1ccccc1)C1CCCCC1)c1ccc(Cl)c(Cl)c1 | -3 | / | / | / | / | -3
CC(=O)OC[C@@H]1CN(Cc2ccccc2)C[C@H](n2cnc3c(NC4CCC4)ncnc32)O1 | -4 | / | / | / | / | 8
CC1=C(CC[C@@H](C)CO)OC2CC3C4CCC5CC(O)CCC5(C)C4CC(=O)C3(C)C12 (stereo partly specified) | 0 | / | 87* | / | / | -2
COC(=O)c1cc2c(c3c4cc(C)ccc4n(S(=O)(=O)c4ccc(OC)cc4)c13)C(=O)N(Cc1ccccc1)C2 | -10 | / | / | / | / | 1
Cc1nc(NC(=O)CC(C)C)sc1-c1csc(Nc2ccc(Cl)cc2Cl)n1 | 2 | 55 | 0 | 0 | 0 | 1
O=S(=O)(c1ccc(C(F)(F)F)cc1)N1CCCc2nc(-c3ccc(F)cc3)ccc21 | -8 | / | / | / | / | 2
CC1CCc2c(sc3ncnc(N4CCOCC4)c23)C1 (stereo unspecified) | 4 | -2 | 88* | -4 | 0 | 9
COC(=O)C1=C(C)N(C)C(=NCc2ccc(OC)cc2)NC1c1ccccc1 (stereo unspecified) | -3 | / | / | / | / | 4
COc1ccc(CCCc2nnc(SCC(=O)Nc3ccc(OC)cc3)o2)cc1 | -2 | -23 | 1 | -2 | 0 | 6
COc1ccc(Cl)cc1Nc1nc(-c2sc(NC(=O)CC(C)C)nc2C)cs1 | 4 | 94* | 4 | 6.8* | 0 | 6
O=C(COC(=O)CCN1C(=O)/C(=C\C=C\c2ccccc2)SC1=S)Nc1cc(F)ccc1F | 5 | 23 | -11 | 7.9* | -2 | -2
CN(CCCNC(=O)c1cc2c(=O)[nH]c3ccccc3c2n1C)Cc1ccccc1 | -1 | -13 | 31 | -1 | 8.1* | 10
Oc1ccc(-c2nnc(-c3ccc(O)cc3)nn2)cc1 | 4 | -3 | -12 | -5 | -1 | 11
CCc1cc(CNC(=O)c2ccc(OC3CCN(CCc4ccccc4)CC3)cc2)on1 | 0 | 28 | -8 | 13* | -2 | 7
CC(C)c1ccc(C(C)NCCS(=O)(=O)c2ccc(Cl)cc2)cc1 (stereo unspecified) | 8 | 73* | -2 | -4 | -2 | 11
COCC(=O)Nc1ccc2c(c1)[C@H]1C[C@@H](CC(=O)NCC3CC3)O[C@H](CO)[C@H]1O2 | -13 | / | / | / | / | -2
O=C(COC(=O)c1cn(-c2ccccc2)nc1-c1cccs1)NC1CC1 | 11 | 65* | 5 | -3 | 0 | 13
Cc1ncc(CO)c2c1Oc1nc(-c3ccccc3)nc(SCC(=O)N3CCOCC3)c1C2 | -9 | 33 | -31 | 32* | 3 | 4
COc1ccc(OC)c(C2CC(=O)N3CN(c4ccc(C)c(Cl)c4)CSC3=C2C#N)c1 (stereo unspecified) | 20 | 79* | 1 | -3 | -4 | 8
Cc1cc(C(C#N)c2cccc(Cl)c2)n2ncnc2n1 (stereo unspecified) | 1 | 41 | 96* | -2 | -1 | -1
COc1cccc(C(=O)N[C@@H](CC(C)C)C(=O)N2CCC[C@H]2C(=O)NCc2ccccc2)c1 | 5 | / | / | / | / | -3
Cc1ccc2[nH]c(=O)c3cc(C(=O)N(CCCOC(C)C)Cc4ccco4)sc3c2c1 | 3 | 13 | 9 | -3 | 8.1* | -8
